The list is not random: actives were taken first. Their share in the collection is about 1.8%.
Platelet DG rel = modulates dense granule release in human platelets. human platelet-rich plasma, SFLLRN dense granule ATP release, luminescence. inhibition, %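 (compounds screened at 7.5 µM in platelet-rich plasma)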. 300,000 tested, 0.22% active. AID 1663;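 active = mean replicate score, as percent of positive control, at or above 50; inconclusive = mean below 50 but at least one replicate at or above 50; inactive = mean and every replicate below 50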
Rce1 inhib = yeast Ras-converting enzyme inhibition; calls only; Q03530; 290,000 tested, 0.27% active; yeast membranes, quenched prenylated peptide cleavage fluorescence;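 active = fall in fluorescence gain of 50% or more versus controls, with final raw signal at or below 3038400; inconclusive = same 50% fall but final raw signal above 3038400; inactive = fall in fluorescence gain under 50%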;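 note: plate controls were neutral control wells for no effect and wells lacking membranes for full effect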
Target sequence (Q03530 whole entry, looked up): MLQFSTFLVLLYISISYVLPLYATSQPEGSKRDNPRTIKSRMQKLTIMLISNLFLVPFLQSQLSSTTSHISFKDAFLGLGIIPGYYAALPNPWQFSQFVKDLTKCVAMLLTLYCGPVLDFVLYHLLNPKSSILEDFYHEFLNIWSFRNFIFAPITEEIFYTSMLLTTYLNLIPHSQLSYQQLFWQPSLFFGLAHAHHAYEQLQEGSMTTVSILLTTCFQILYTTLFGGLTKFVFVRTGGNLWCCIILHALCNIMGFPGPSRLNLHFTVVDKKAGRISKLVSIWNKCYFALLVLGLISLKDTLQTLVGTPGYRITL
RanGTP-Imp inh = inhibitors of RanGTP-importin-beta interaction, primary screen, biochemical, FRET, CFP-Ran, YFP-importin-beta, homogeneous; inhibition, % (no concentration beside the values); 300,000 tested, 1.1% active; cell-free CFP-Ran/YFP-importin-beta FRET ratio; AID 2216;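 active = more than half of the replicate wells show a fall in the fluorescence ratio signal beyond about 16%, limit read from the data, passing the limit was not always enough; inconclusive = exactly half of the replicate wells pass the set limit; inactive = fewer than half of replicates pass the limit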;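 note: 0% = DMSO wells and 100% = Ran loaded with GDP instead of GTP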
Runt-SMMHC FRET = blocks binding of human RUNX1 Runt domain to CBFb-SMMHC; Cerulean-Runt/Venus-CBFb-SMMHC FRET ratio 530/480, 1 h; inhibition, % at 20 µM; 220,000 tested, 0.74% active; AID 1434;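 active = mean inhibition across duplicate retests at 20 µM reaching about 50%, limit read from the data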;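 note: 0% = DMSO wells and 100% = wells with excess untagged CBFb-SMMHC; inhibitors lower the FRET ratio by blocking Runt binding to CBFb-SMMHC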
Runt-CBFb FRET = Runt domain-CBFb interaction inhibition; 220,000 tested, 0.46% active; Cerulean-Runt/Venus-CBFb FRET ratio 530/480, 1 h; inhibition, % at 20 µM;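 active = inhibition over about 50% at 20 µM in the single-dose screen, limit read from the data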;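 note: 0% = DMSO wells and 100% = excess unlabeled CBFb competitor control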
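Assay system: Cerulean-tagged RUNX1 Runt domain (FRET donor) fusion protein / Amount: 100 nM each of Venus-CBFb and Cerulean-Runt domain / Medium: Tris buffer pH 7.5 with salts and BSA / Also added: Venus-CBFb 100 nM / Schedule: 1 h complex formation plus 1 h compound treatment, room temperature / Signal: FRET fluorescence / Read-out: loss of energy transfer signal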
Numbers without * were called inactive; i = inactive; ? = inconclusive; . = not tested or not shown; + = active, no number.

SMILES	Platelet DG rel	Rce1 inhib	RanGTP-Imp inh	Runt-SMMHC FRET	Runt-CBFb FRET
CC(C)(C)c1ccc(C(=O)NC(=S)NNC(=O)c2cccs2)cc1	52.2*	i	2.0	14.4	22.7
Cc1cccn2c(=O)c3cc(C(=O)NC4CCS(=O)(=O)C4)sc3nc12 (stereo not given)	0.6	i	4.6	8.6	5.9
Cc1nnsc1C(=O)NC(C)c1ccccc1 (stereo not given)	10.2	i	-3.9	2.9	-1.1
C=C(C)CSc1nc2sc3c(c2c(=O)n1-c1ccc(OC)cc1)CCN(C)C3	-2.0	+	5.0	.	.
CN(C)c1oc(-c2ccccc2)nc1C#N	-0.2	i	-1.1	-0.3	-2.1
Nc1ccc(C(=O)Nc2ccco2)cc1	4.2	i	37.0*	-1.2	-2.5
CSCCC(NS(=O)(=O)c1ccccc1F)C(=O)NCc1cccnc1 (stereo not given)	-3.9	i	-1.0	.	.
COc1ccc(-c2cc(C(=O)OCC(=O)Nc3cc(C)on3)c3ccccc3n2)cc1OC	-1.4	i	89.7*	-21.1	3.8
Cc1[nH]c(=O)c(C#N)c(C)c1Cc1ccc(Cl)cc1Cl	0.8	i	0.2	-5.7	2.4
Cc1nn(Cc2ccccc2)c(C)c1NC(=O)c1cc2nc(-c3ccco3)cc(C(F)(F)F)n2n1	-4.2	i	2.7	10.8	0.9
Cc1cc(=O)oc2cc(OC(=O)c3cncc(Br)c3)ccc12	0.2	i	1.0	59.2*	32.7
COc1ccccc1-c1cc(C(F)(F)F)n2ncc(S(=O)(=O)c3ccccc3)c2n1	-1.7	+	1.2	48.4	15.6
COc1cc(NC(=O)c2cc(-c3ccc4c(c3)OCO4)on2)cc(OC)c1OC	-33.8	i	-3.8	.	.
Cc1ccccc1OCC(=O)Nc1ccccc1C(=O)NC1CC1	-10.2	i	-5.1	.	.
CCCCNC(=S)N=Nc1c(O)n(Cc2ccccc2)c2ccccc12	-1.9	+	-4.8	-1.2	-1.5
O=C(COc1ccccc1)Nc1cccc(-c2nc3ccccc3[nH]2)c1	2.3	i	7.0	-3.4	-1.4
O=C(NCc1ccco1)c1ccc2nc3sc4c(c3c(=O)n2c1)CCCC4	-21.0	i	62.4*	63.3*	63.4*
CC(C)Cc1nc(N2CCN(C(=O)c3ccco3)CC2)c(C#N)c2c1CCCC2	8.0	i	1.0	.	.
CCN(CC)c1ccc2cc(-c3nnc(-c4ccncc4)o3)c(=O)oc2c1	.	.	.	62.6*	18.4
CCCc1ccc2oc(C(=O)NCCCN3CCOCC3)c(C)c2c1	-4.2	i	0.8	.	.
Cc1[nH]nc2c1C(c1ccc(F)cc1)C1=C(CC(C)(C)CC1=O)N2 (stereo not given)	-0.6	+	0.7	2.4	-3.8
C/C(=N\Nc1nc(-c2cc(C)ccc2C)cs1)c1cc2c(ccc3ccccc32)oc1=O	-2.1	i	63.7*	.	64.4*
COCCn1c(SCC(=O)Nc2ccc(OC)cc2OC)nc2ccccc2c1=O	-6.2	i	21.0*	.	.
COc1ccc(C2/C(=C(/O)c3ccc4c(c3)CC(C)O4)C(=O)C(=O)N2CCCN2CCOCC2)cc1OC (stereo not given)	-8.2	i	1.2	.	.
C/C(=N\Nc1cc(C)nc(NCc2ccccc2)n1)c1ccc([N+](=O)[O-])cc1	0.7	i	-6.0	-2.0	-0.7
SMILES	Platelet DG rel	Rce1 inhib	RanGTP-Imp inh	Runt-SMMHC FRET	Runt-CBFb FRET
Clc1ccc(N2N=C(c3cccs3)CC2c2ccco2)cc1 (stereo not given)	10.1	i	9.7	90.8*	.
Cc1cccn2c(=O)c3cc(C#N)c(=N)n(CCN4CCOCC4)c3nc12	-4.9	i	86.5*	93.9*	75.9*
COc1ccc(CCNC(=O)c2cccn2C)cc1	0.4	i	5.3	.	.
c1ccc(CNc2nc(N3CCN(Cc4ccccc4)CC3)nc3ccccc23)cc1	-14.0	+	3.5	0.7	-2.2
CCOc1ccc(C(=O)Nc2cc(C)ccn2)cc1	75.9*	.	-1.5	-4.1	-1.7
Cc1ccc(SCc2c(C(=O)N/N=C/c3ccccc3)nnn2-c2nonc2N)cc1	0.5	+	6.8	-2.0	-0.7
Cc1ccc(S(=O)(=O)NC2CCCC2)cc1C	.	i	4.2	-6.0	2.2
c1ccc(N2CCN(c3nc4cc5c(cc4s3)OCCO5)CC2)cc1	12.4	i	8.9	2.9	0.9
CC(C)n1c(=N)c(C(=O)NCCc2ccccc2)cc2c(=O)n3ccccc3nc21	-2.9	i	173.9*	-21.1	11.4
CSC[C@H](NC(=O)COc1cc2c(c3oc(=O)cc(C)c13)CCC(C)(C)O2)C(=O)O	-2.3	+	3.1	.	.
COC(=O)c1ccccc1NC(=O)Cn1c(=O)n(Cc2ccccc2)c(=O)c2c(C)c(C)sc21	-5.5	i	-1.7	-5.4	1.9
O=C(NCCN1CCOCC1)c1cc(-c2ccc(F)cc2)nc2ccccc12	38.7	i	2.5	.	.
Nc1nonc1-n1nnc(C(=O)N/N=C/c2ccc(OCc3ccccc3)cc2)c1CN1CCCCC1	6.4	i	2.3	.	.
COCCCNC(=S)NCCCNc1nc2cc(C)cc(C)c2cc1C#N	-10.1	i	-8.8	65.9*	20.2
O=C(COC(=O)c1nc(Cl)ccc1Cl)NCc1cccs1	.	i	-0.2	.	.
Cc1cc(OCC(=O)N2CCC(C(=O)O)CC2)c2c(C)cc(=O)oc2c1	-4.5	+	1.0	.	.
COc1cccc(-c2c(C(=O)N/N=C/c3ccc(C)s3)nnn2-c2nonc2N)c1	24.2	i	1.8	.	.
O=C(Nc1ncccn1)c1ccc([N+](=O)[O-])cc1	-3.9	+	3.5	3.1	-0.6
CC(C(=O)OCC(=O)c1cccc([N+](=O)[O-])c1)N1C(=O)C2C3CCC(C3)C2C1=O (stereo not given)	0.1	i	-2.2	-3.0	-0.4
COc1ccc(C=Nc2cccnc2N)cc1	2.6	i	25.1*	.	.
C/C(=N\NC(=S)NC(C)C)c1ccc(-n2ccnc2)cc1	14.0	i	-0.6	1.2	2.3
Cc1ccc(C2(COC(=O)C(C)C)CO2)c(OC(=O)C(C)C)c1 (stereo not given)	-5.0	+	2.8	0.2	0.8
CC(C)N1CCN(C(=O)C2CCC(=O)N(CCc3cccc(F)c3)C2)CC1 (stereo not given)	-3.7	i	-3.7	.	.
CCCCn1nc(NC(=O)COC)c2cc3cc(OC)ccc3nc21	-7.5	i	99.1*	.	.
CC(C)(C)C1C=C(Sc2ccccc2)C(=O)O1 (stereo not given)	-5.9	i	1.6	1.7	0.0
CN1CCN(c2nc3ccccn3c(=O)c2C=O)CC1	-1.2	i	99.7*	.	.
COCCCn1c(CCC(=O)O)ccc1-c1cccs1	6.4	i	54.6*	125.5*	22.0
CCN(CC)CCCNC(=O)c1oc2ccc(S(=O)(=O)N3CC(C)CC(C)C3)cc2c1C (stereo not given)	10.3	i	-2.6	.	.
Cn1c(N2CCCC2)nc2c1c(=O)[nH]c(=O)n2C	18.9	i	2.6	.	.
Cc1cccc(OC(C)C(=O)Nc2ccc(N3CCCCC3)cc2)c1 (stereo not given)	1.1	i	-1.1	.	.

Compound activity from PubChem.
